Legend:
[1] = target: T1, CYP11B1 (Homo sapiens, UniProt P15538); test: Inhibition of human CYP11B1 expressed in hamster V79MZh cells using [1,2-3H]-11-deoxy-corticosterone as substrate; type: cell-based; details: human, hamster V79MZh cells expressing human CYP11B1, probe [1,2-3H]-11-deoxy-corticosterone
T1 sequence (P15538 whole entry): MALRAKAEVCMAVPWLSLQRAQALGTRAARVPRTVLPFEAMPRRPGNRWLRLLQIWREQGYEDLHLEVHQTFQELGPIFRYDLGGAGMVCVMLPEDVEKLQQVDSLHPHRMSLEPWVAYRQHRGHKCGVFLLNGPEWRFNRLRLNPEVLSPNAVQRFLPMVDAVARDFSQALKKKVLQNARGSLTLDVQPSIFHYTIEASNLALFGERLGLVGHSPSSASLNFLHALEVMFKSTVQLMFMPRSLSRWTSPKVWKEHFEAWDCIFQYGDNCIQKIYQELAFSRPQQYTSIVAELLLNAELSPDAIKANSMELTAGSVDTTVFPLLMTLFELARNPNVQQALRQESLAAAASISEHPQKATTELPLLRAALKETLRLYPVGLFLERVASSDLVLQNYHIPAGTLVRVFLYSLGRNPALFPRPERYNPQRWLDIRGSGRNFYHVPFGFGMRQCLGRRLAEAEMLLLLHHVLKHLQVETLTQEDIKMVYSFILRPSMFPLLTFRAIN
Summary of the method: (§1)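 V79MZh hamster fibroblasts stably expressing human CYP11B1 or CYP11B2, incubated with [1,2-³H]-11-deoxycorticosterone (100 nM) and inhibitor at varying concentrations. IC50 taken as mean of at least three experiments (relative SD under 25%).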

[2] = target: T2, CYP11B2 (Homo sapiens, UniProt P19099); test: Inhibition of human CYP11B2 expressed in hamster V79MZh cells using [1,2-3H]-11-deoxy-corticosterone as substrate; type: cell-based; details: human, hamster V79MZh cells expressing human CYP11B2, probe [1,2-3H]-11-deoxy-corticosterone; summary of the method: as §1
T2 sequence (P19099 whole entry): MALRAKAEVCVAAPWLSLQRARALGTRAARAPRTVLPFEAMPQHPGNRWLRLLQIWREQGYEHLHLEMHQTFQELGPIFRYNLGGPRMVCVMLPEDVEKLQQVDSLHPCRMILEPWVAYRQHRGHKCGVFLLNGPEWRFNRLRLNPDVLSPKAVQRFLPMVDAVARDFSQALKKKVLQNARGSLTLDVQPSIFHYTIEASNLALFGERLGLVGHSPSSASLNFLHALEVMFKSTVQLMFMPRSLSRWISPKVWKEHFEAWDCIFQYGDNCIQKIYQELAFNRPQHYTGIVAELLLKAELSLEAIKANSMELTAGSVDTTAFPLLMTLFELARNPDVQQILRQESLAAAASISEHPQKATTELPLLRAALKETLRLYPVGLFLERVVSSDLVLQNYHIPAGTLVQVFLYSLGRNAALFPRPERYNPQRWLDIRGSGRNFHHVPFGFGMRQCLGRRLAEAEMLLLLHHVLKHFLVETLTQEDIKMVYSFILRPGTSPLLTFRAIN

[3] = system: V79MZh; test: Selectivity factor, ratio of IC50 for human CYP11B1 to IC50 for human CYP11B2 expressed in hamster V79MZh cells; type: cell-based
Summary of the method: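 SF calculated as IC50(CYP11B1)/IC50(CYP11B2). Both IC50s come from V79MZh hamster fibroblasts expressing the human enzyme, with [1,2-³H]-11-deoxycorticosterone at 100 nM as substrate.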

[4] = target: T3, CYP17 (Homo sapiens, UniProt P05093); test: Inhibition of human CYP17 expressed in Escherichia coli using progesterone as substrate at 2 uM; details: probe progesterone
T3 sequence (P05093 whole entry): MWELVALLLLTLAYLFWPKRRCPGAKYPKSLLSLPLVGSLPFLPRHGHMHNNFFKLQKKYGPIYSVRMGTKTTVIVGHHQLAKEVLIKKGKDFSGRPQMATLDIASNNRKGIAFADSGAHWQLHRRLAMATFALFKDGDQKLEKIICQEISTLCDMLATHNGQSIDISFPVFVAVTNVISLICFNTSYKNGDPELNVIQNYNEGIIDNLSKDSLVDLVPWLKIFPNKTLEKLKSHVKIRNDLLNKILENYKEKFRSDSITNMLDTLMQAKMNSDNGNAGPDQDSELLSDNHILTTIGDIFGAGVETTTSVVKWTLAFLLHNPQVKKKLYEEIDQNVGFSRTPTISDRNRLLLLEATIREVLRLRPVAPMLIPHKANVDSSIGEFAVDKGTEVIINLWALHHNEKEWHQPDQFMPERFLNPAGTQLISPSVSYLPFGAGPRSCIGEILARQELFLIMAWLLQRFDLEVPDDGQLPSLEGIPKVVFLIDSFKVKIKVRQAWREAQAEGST
Summary of the method: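 Enzyme source was the 90000g sediment of E. coli coexpressing human CYP17 and cytochrome P450 reductase. Progesterone substrate at 25 μM, NADPH cofactor, inhibitor at 2 μM. Percent inhibition is the mean of at least two experiments (SD under 10%).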

IC50 [1]: 2.2 nM | IC50 [2]: 24 nM | inhibition at 2 µM [4]: 41%
Compound: O=C1CCc2cc(C(C3CC3)n3ccnc3)cc3c2N1CC3 (centres undefined)
Ratio IC50 [3]: 0.1
